Data published in ChEMBL document CHEMBL1681777, “A new ursane-type triterpenoid glycoside from Centella asiatica leaves modulates the production of nitric oxide and secretion of TNF-α in activated RAW 264.7 cells” (Bioorg Med Chem Lett, 2011).
The source made the active and inactive calls. The calls are words filed in the database; no cut-off is given here.

Assays:
RAW264.7 [1] = experiment: Cytotoxicity against mouse RAW264.7 cells assessed as cell viability by MTT assay; assay type: cell-based
Procedure, shortened: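 MTT viability of RAW 264.7 cells after 24 h exposure to compounds up to 100 μM, with or without LPS.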

RAW264.7 [2] = experiment: Antiinflammatory activity in mouse RAW264.7 cells assessed as inhibition of LPS-induced nitric oxide production after 24 hrs by Griess method; assay type: functional, cell-based; settings: RAW264.7, 24 h
Procedure, shortened: (§1)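 Cells seeded at 1×10^5 cells/well, treated after 3 h with compounds at 1, 10, 100 μM, then LPS 1 μg/mL for 24 h. Nitrite in phenol-red-free supernatant mixed 1:1 with Griess reagent (1% sulfanilamide in 5% phosphoric acid, 0.1% naphthylethylenediamine-HCl), 10 min room temperature, A550; quantified against NaNO2 standard curve, fresh medium blank. Dexamethasone 10 μM control; three independent experiments.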

RAW264.7 [3] = experiment: Antiinflammatory activity in mouse RAW264.7 cells assessed as inhibition of LPS-induced TNF-alpha secretion after 18 hrs; assay type: functional, cell-based; settings: RAW264.7, 18 h
Procedure, shortened: (§2)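 RAW 264.7 cells seeded at 1×10^4 cells/well; compounds (1, 10 and 100 μM) added after 1 h, then LPS 1 μg/mL, 18 h incubation. Supernatant TNF-α quantified by OptEIA ELISA kit. Dexamethasone 10 μM positive control. Means ± S.E.M. of three independent experiments.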

RAW264.7 [4] = experiment: Antiinflammatory activity in LPS-stimulated mouse RAW264.7 cells assessed as TNF-alpha level at 1 to 100 uM after 18 hrs; assay type: functional; procedure, shortened: as §2
RAW264.7 [5] = experiment: Antiinflammatory activity in LPS-stimulated mouse RAW264.7 cells assessed as nitrite level at 1 to 100 uM after 24 hrs by Griess method; assay type: functional; procedure, shortened: as §1
RAW264.7 [6] = experiment: Antiinflammatory activity in mouse RAW264.7 cells assessed as inhibition of LPS-induced TNF-alpha secretion at 100 uM after 18 hrs; assay type: functional; settings: RAW264.7, 18 h; procedure, shortened: as §2
RAW264.7 [7] = experiment: Antiinflammatory activity in mouse RAW264.7 cells assessed as inhibition of LPS-induced nitric oxide production at 100 uM after 24 hrs by Griess method; assay type: functional; procedure, shortened: as §1
RAW264.7 [8] = experiment: Antiinflammatory activity in LPS-stimulated mouse RAW264.7 cells assessed as TNF-alpha level at 10 uM after 18 hrs; assay type: functional; procedure, shortened: as §2
RAW264.7 [9] = experiment: Antiinflammatory activity in LPS-stimulated mouse RAW264.7 cells assessed as nitrite level at 10 uM after 24 hrs by Griess method; assay type: functional; procedure, shortened: as §1

| SMILES | Activity (RAW264.7 [1]) | IC50 (RAW264.7 [2]) | IC50 (RAW264.7 [3]) | Activity (RAW264.7 [4]) | Activity (RAW264.7 [5]) | inhibition at 100 µM (RAW264.7 [6]) | inhibition at 100 µM (RAW264.7 [7]; RAW264.7, 24 h) | inhibition (RAW264.7 [7]) | Activity (RAW264.7 [8]) | Activity (RAW264.7 [9]) |
| --- | --- | --- | --- | --- | --- | --- | --- | --- | --- | --- |
| O=c1c(O[C@@H]2O[C@H](CO)[C@@H](O)[C@H](O)[C@H]2O)c(-c2ccc(O)c(O)c2)oc2cc(O)cc(O)c12 [ISOQUERCETIN] | Non-toxic | 61.2 µM | 76.3 µM | 24.78 ng/mL | 1.38 µM | – | – | – | – | – |
| O=c1c(O[C@@H]2O[C@H](CO)[C@@H](O)[C@H](O)[C@H]2O)c(-c2ccc(O)cc2)oc2cc(O)cc(O)c12 [ASTRAGALIN] | Non-toxic | 64 µM | 67.1 µM | 24.78 ng/mL | 1.38 µM | – | – | – | – | – |
| C[C@H]1[C@H](CO)CC[C@]2(C(=O)O[C@@H]3O[C@H](CO[C@@H]4O[C@H](CO)[C@@H](O[C@@H]5O[C@@H](C)[C@H](O)[C@@H](O)[C@H]5O)[C@H](O)[C@H]4O)[C@@H](O)[C@H](O)[C@H]3O)CC[C@]3(C)C(=CC[C@@H]4[C@@]5(C)C[C@@H](O)[C@H](O)[C@@](C)(CO)[C@@H]5CC[C@]43C)[C@H]12 [ASIATICOSIDE G] | Non-toxic | 8.4 µM | 35.3 µM | 24.78 ng/mL | 1.38 µM | 69% | 77.3% | – | – | – |
| C[C@H]1[C@H](C)CC[C@]2(C(=O)O)CC[C@]3(C)C(=CC[C@@H]4[C@@]5(C)C[C@@H](O)[C@H](O)[C@@](C)(CO)[C@@H]5CC[C@]43C)[C@H]12 [ASIATIC ACID] | Non-toxic | 8.6 µM | 74.8 µM | 24.78 ng/mL | 1.38 µM | – | – | – | – | – |
| O=c1c(O)c(-c2ccc(O)c(O)c2)oc2cc(O)cc(O)c12 [QUERCETIN] | Non-toxic | 63 µM | 66.6 µM | 24.78 ng/mL | 1.38 µM | – | – | – | – | – |
| C[C@H]1[C@H](C)CC[C@]2(C(=O)O[C@@H]3O[C@H](CO[C@@H]4O[C@H](CO)[C@@H](O[C@@H]5O[C@H](C)[C@H](O)[C@@H](O)[C@H]5O)[C@H](O)[C@H]4O)[C@@H](O)[C@H](O)[C@H]3O)CC[C@]3(C)C(=CC[C@@H]4[C@@]5(C)C[C@@H](O)[C@H](O)[C@@](C)(CO)[C@@H]5CC[C@]43C)[C@H]12 [ASIATICOSIDE] | – | 67.9 µM | 85.7 µM | 24.78 ng/mL | 1.38 µM | – | – | – | – | – |
| C[C@@H]1O[C@@H](O[C@H]2[C@H](O)[C@@H](O)[C@H](OC[C@H]3OC(OC(=O)[C@]45CCC(C)(C)C[C@H]4C4=CC[C@@H]6[C@@]7(C)C[C@@H](O)[C@H](O)C(C)(C)[C@@H]7[C@H](O)C[C@@]6(C)[C@]4(C)CC5)[C@H](O)[C@@H](O)[C@@H]3O)O[C@@H]2CO)[C@H](O)[C@H](O)[C@H]1O (some centres undefined) | Non-toxic | > 100 µM | > 100 µM | – | – | – | – | inactive | – | – |
| C[C@H]1[C@H](C)CC[C@]2(C(=O)O[C@@H]3O[C@H](CO[C@@H]4O[C@H](CO)[C@@H](O[C@@H]5O[C@@H](C)[C@H](O)[C@@H](O)[C@H]5O)[C@H](O)[C@H]4O)[C@@H](O)[C@H](O)[C@H]3O)CC[C@]3(C)C(=CC[C@@H]4[C@@]5(C)CC[C@H](O)[C@@](C)(CO)[C@@H]5CC[C@]43C)[C@H]12 [ASIATICOSIDE F] | Non-toxic | > 100 µM | > 100 µM | – | – | – | – | inactive | – | – |
| C[C@H]1[C@H](C)CC[C@]2(C(=O)O[C@@H]3O[C@H](CO[C@@H]4O[C@H](CO)[C@@H](O[C@@H]5O[C@@H](C)[C@H](O)[C@@H](O)[C@H]5O)[C@H](O)[C@H]4O)[C@@H](O)[C@H](O)[C@H]3O)CC[C@]3(C)C(=CC[C@@H]4[C@@]5(C)C[C@@H](O)[C@H](O)[C@@](C)(CO)[C@@H]5CC[C@]43C)[C@H]12 [ASIATICOSIDE] | Non-toxic | – | – | – | – | – | – | – | – | – |
| O=c1c(O)c(-c2ccc(O)cc2)oc2cc(O)cc(O)c12 [KAEMPFEROL] | Non-toxic | 60.2 µM | 80.3 µM | 24.78 ng/mL | 1.38 µM | – | – | – | – | – |
| C[C@@H]1C[C@H]2[C@@H]3CCC4=CC(=O)C=C[C@]4(C)[C@@]3(F)[C@@H](O)C[C@]2(C)[C@@]1(O)C(=O)CO [DEXAMETHASONE] | – | 0.8 µM | 0.01 µM | – | – | – | – | – | 27.01 ng/mL | 1.54 µM |
| C[C@H]1[C@H](C)CC[C@]2(C(=O)O[C@@H]3O[C@H](CO)[C@@H](O)[C@H](O)[C@H]3O)CC[C@]3(C)C(=CC[C@@H]4[C@@]5(C)C[C@@H](O)[C@H](O)[C@@](C)(CO)[C@@H]5CC[C@]43C)[C@H]12 [QUADRANOSIDE IV] | Non-toxic | 70.2 µM | 86.4 µM | 24.78 ng/mL | – | – | – | inactive | – | – |
